{
  "source": "ChEMBL document CHEMBL5653631",
  "about": "“A Potent and Selective ULK1 Inhibitor Suppresses Autophagy and Sensitizes Cancer Cells to Nutrient Stress” (iScience, 2018)",
  "key": {"[1]": {"target": "5'-AMP-activated protein kinase catalytic subunit alpha-2 (Homo sapiens) (UniProt P54646)", "sequence (P54646 whole entry, looked up)": "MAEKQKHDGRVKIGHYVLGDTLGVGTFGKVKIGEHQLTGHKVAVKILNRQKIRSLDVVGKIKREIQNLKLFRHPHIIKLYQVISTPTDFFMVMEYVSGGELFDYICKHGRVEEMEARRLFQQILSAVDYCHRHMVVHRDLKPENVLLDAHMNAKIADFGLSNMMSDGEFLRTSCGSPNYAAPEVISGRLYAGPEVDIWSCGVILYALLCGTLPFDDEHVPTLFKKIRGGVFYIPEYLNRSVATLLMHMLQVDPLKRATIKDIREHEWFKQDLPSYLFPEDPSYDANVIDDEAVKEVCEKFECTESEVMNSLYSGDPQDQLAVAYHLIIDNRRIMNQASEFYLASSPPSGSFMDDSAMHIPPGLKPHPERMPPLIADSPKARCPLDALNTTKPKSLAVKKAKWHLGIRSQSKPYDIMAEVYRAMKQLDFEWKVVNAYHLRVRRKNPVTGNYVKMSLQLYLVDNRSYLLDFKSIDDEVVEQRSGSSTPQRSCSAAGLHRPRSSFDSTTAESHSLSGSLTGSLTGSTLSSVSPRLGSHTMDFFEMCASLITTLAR", "assay": "Inhibition of human recombinant AMPKa2 at 500 nM related to control ULK1", "how_it_was_run": "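Panel of 327 recombinant human kinases, each assayed in vitro by radiometric activity assay in duplicate at a single inhibitor concentration per compound, chosen with reference to its ULK1 inhibition. Activity remaining was expressed as percent of vehicle control, and percent inhibition was calculated as 100 minus percent activity remaining.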"}, "[2]": {"target": "Serine/threonine-protein kinase 10 (Homo sapiens) (UniProt O94804)", "sequence (O94804 whole entry, looked up)": "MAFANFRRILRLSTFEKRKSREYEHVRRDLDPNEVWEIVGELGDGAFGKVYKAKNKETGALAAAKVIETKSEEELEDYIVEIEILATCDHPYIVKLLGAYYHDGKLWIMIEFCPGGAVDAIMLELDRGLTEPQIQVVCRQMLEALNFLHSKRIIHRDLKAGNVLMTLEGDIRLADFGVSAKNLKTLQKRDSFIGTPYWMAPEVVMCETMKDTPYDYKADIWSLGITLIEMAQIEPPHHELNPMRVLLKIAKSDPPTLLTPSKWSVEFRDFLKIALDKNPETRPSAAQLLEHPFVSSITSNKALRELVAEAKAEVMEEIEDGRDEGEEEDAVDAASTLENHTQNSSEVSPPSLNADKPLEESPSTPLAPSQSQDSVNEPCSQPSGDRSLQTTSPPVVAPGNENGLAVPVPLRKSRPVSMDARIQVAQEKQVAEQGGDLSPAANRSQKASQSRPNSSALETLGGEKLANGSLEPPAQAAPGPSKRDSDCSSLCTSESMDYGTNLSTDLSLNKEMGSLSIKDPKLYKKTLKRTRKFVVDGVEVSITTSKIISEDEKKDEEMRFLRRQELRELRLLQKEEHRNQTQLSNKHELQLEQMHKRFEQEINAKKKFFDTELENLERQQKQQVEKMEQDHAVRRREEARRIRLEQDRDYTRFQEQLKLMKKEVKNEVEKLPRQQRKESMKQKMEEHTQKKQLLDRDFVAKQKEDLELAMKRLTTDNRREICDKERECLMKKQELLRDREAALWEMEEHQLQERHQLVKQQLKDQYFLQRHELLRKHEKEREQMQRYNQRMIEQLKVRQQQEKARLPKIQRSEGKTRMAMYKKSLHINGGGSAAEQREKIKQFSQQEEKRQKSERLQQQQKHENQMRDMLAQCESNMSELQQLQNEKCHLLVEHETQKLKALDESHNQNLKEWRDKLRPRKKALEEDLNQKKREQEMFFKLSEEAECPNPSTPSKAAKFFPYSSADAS", "assay": "Inhibition of human recombinant LOK at 15 nM in presence of ATP by radiometric assay relative to control"}, "[3]": {"target": "Insulin receptor (Homo sapiens) (UniProt P06213)", "assay": "Inhibition of human recombinant INSR at 15 nM related to control ULK1"}, "[4]": {"target": "Protein kinase C gamma type (Homo sapiens) (UniProt P05129)", "assay": "Inhibition of human recombinant PKCg at 15 nM related to control ULK1"}, "[5]": {"target": "Macrophage colony-stimulating factor 1 receptor (Homo sapiens) (UniProt P07333)", "assay": "Inhibition of human recombinant FMS at 15 nM in presence of ATP by radiometric assay relative to control"}, "[6]": {"target": "T1, Serine/threonine-protein kinase haspin (Homo sapiens) (UniProt Q8TF76)", "T1 sequence (whole entry)": "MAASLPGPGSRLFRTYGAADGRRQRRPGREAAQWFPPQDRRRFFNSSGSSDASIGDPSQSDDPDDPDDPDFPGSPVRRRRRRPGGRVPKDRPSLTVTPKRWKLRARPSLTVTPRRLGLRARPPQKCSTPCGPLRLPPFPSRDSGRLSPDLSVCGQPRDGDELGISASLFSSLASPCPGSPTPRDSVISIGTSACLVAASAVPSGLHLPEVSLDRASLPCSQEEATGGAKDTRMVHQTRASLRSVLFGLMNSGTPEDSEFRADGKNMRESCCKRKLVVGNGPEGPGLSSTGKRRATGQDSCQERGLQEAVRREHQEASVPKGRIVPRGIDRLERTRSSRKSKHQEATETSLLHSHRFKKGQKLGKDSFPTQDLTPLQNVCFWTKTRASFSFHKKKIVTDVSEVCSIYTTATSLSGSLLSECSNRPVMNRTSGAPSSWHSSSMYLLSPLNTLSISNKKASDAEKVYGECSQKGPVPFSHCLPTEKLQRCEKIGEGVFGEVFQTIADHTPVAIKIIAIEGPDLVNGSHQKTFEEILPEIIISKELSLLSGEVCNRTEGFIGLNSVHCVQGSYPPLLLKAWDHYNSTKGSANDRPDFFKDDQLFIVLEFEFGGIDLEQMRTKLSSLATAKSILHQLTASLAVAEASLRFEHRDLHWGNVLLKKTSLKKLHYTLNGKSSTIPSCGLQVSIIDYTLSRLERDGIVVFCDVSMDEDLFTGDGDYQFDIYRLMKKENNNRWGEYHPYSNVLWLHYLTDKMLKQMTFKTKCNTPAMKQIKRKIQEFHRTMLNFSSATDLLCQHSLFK", "assay": "Inhibition of human recombinant Haspin at 15 nM related to control ULK1"}, "[7]": {"target": "Fibroblast growth factor receptor 4 (Homo sapiens) (UniProt P22455)", "sequence (P22455 22-802 limits assumed)": "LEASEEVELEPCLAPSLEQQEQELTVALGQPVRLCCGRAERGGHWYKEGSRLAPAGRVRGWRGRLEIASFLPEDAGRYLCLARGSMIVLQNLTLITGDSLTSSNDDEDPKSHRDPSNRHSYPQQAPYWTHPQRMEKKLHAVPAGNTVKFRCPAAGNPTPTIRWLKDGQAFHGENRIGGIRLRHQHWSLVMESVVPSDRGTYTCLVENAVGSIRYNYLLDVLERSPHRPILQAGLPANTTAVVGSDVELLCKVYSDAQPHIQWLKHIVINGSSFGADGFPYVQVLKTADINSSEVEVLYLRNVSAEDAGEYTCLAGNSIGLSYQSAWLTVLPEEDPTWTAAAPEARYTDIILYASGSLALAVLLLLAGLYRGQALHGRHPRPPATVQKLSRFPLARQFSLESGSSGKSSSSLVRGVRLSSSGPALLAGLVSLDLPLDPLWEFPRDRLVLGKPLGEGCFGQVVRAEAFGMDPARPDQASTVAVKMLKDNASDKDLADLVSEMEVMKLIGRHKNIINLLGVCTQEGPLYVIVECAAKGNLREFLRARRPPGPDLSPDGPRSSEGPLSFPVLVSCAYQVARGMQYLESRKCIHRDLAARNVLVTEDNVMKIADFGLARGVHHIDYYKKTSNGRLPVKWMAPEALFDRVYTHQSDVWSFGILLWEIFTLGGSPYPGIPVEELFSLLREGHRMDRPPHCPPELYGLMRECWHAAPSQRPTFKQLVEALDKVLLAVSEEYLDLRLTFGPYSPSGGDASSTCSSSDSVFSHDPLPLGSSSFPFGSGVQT", "assay": "Inhibition of human recombinant FGFR4 at 15 nM in presence of ATP by radiometric assay relative to control"}, "[8]": {"target": "NT-3 growth factor receptor (Homo sapiens) (UniProt Q16288)", "assay": "Inhibition of human recombinant TRKC at 15 nM related to control ULK1"}, "[9]": {"target": "T2, Rhodopsin kinase GRK1 (Homo sapiens) (UniProt Q15835)", "T2 sequence (whole entry)": "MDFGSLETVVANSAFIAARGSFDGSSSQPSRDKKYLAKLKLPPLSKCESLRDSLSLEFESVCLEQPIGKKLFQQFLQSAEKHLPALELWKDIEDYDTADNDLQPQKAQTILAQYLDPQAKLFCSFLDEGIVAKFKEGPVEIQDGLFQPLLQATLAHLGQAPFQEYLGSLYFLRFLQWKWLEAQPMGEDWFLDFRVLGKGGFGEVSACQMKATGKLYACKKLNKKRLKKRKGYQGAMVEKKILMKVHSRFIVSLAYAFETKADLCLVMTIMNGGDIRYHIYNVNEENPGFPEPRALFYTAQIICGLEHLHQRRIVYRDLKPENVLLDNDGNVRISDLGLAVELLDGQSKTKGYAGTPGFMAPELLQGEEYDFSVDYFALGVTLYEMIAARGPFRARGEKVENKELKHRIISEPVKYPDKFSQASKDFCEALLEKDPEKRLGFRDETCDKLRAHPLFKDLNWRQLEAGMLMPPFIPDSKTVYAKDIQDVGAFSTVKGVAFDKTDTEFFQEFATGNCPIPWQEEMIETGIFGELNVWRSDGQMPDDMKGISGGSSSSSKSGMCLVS", "assay": "Inhibition of human recombinant RHOK at 15 nM in presence of ATP by radiometric assay relative to control"}, "[10]": {"target": "Leucine-rich repeat serine/threonine-protein kinase 2 (Homo sapiens) (UniProt Q5S007)", "assay": "Inhibition of human recombinant LRRK2 at 40 nM in presence of ATP by radiometric assay relative to control"}, "[11]": {"target": "Interleukin-1 receptor-associated kinase 1 (Homo sapiens) (UniProt P51617)", "sequence (P51617 whole entry, looked up)": "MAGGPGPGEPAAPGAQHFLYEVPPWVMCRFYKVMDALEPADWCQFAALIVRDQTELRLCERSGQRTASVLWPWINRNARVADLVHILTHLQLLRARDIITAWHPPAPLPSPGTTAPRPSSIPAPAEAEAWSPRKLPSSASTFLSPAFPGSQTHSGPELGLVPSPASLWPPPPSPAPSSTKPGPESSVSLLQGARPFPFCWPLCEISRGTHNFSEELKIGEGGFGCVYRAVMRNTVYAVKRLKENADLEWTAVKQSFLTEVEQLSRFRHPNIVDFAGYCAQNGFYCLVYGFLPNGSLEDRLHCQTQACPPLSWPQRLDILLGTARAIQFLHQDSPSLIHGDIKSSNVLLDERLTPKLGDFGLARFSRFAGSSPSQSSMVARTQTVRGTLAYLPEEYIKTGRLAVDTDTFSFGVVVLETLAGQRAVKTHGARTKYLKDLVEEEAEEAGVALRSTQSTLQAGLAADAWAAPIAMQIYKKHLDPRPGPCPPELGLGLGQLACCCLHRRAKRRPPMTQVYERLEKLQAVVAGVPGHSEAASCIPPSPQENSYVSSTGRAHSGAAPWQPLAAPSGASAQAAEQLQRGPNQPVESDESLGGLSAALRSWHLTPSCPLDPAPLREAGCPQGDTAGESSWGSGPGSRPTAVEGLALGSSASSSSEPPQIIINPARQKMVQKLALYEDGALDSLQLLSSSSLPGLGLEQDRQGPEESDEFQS", "assay": "Inhibition of human recombinant IRAK1 at 40 nM in presence of ATP by radiometric assay relative to control"}, "[12]": {"target": "T3, Serine/threonine-protein kinase Nek11 (Homo sapiens) (UniProt Q8NG66)", "T3 sequence (whole entry)": "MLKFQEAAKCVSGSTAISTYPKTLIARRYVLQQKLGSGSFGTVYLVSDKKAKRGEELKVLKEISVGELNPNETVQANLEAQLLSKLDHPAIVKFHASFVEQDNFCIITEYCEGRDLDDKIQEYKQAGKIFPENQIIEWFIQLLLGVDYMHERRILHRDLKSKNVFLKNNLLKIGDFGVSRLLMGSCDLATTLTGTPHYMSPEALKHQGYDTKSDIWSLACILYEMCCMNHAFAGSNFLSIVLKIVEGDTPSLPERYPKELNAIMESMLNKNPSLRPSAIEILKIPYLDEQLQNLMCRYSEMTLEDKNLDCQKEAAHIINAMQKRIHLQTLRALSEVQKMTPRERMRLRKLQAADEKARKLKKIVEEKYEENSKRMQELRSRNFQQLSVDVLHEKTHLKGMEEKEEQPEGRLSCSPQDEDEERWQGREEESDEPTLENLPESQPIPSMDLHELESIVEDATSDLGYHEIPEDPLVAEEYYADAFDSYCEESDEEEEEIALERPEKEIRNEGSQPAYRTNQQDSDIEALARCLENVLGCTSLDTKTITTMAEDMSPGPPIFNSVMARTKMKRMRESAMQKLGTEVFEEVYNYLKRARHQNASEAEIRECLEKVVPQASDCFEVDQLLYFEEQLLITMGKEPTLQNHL", "assay": "Inhibition of human recombinant NEK11 at 40 nM in presence of ATP by radiometric assay relative to control"}, "[13]": {"target": "Fibroblast growth factor receptor 1 (Homo sapiens) (UniProt P11362)", "sequence (P11362 22-822 limits assumed)": "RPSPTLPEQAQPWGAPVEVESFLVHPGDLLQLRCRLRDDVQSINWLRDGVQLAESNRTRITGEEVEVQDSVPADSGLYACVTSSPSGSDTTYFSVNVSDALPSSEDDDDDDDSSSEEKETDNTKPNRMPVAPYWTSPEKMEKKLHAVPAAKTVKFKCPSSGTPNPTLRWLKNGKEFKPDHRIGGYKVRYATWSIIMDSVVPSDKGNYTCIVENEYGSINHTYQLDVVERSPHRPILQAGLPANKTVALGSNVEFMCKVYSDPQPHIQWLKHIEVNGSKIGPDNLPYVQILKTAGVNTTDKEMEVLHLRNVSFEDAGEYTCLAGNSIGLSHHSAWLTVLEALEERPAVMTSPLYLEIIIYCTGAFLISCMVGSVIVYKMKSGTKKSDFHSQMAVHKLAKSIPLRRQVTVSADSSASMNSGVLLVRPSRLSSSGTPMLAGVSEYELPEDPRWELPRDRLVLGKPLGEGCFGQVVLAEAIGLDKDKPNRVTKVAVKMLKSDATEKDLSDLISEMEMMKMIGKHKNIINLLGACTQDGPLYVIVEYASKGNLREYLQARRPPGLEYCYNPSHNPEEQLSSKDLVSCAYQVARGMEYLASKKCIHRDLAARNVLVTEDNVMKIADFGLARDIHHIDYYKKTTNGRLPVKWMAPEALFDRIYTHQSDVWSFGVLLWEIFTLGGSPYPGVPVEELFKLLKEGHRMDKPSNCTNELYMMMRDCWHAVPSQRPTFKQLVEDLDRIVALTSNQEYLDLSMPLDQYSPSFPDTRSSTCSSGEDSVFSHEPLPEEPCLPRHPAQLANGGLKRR", "assay": "Inhibition of human recombinant FGFR1 at 40 nM in presence of ATP by radiometric assay relative to control"}},
  "data": [
    {"compound": "CNC(=O)c1ccccc1Oc1nc(Nc2cc(OC)c(OC)c(OC)c2)ncc1Br", "values": [
      {"measurement": "fold change (FC)", "setting": "[1]", "result": 0.77}
    ]},
    {"compound": "CC(C)[C@H](NC(=O)c1cc(-c2cnn3cc(-c4ccc(OCCN5CCCCC5)cc4)cnc23)cs1)C(F)(F)F", "values": [
      {"measurement": "inhibition", "setting": "[2]", "result": 0, "unit": "%"},
      {"measurement": "fold change (FC)", "setting": "[3]", "result": 0},
      {"measurement": "fold change (FC)", "setting": "[4]", "result": 0},
      {"measurement": "inhibition", "setting": "[5]", "result": 17, "unit": "%"},
      {"measurement": "fold change (FC)", "setting": "[6]", "result": 0},
      {"measurement": "inhibition", "setting": "[7]", "result": 0, "unit": "%"},
      {"measurement": "fold change (FC)", "setting": "[8]", "result": 0},
      {"measurement": "inhibition", "setting": "[9]", "result": 0, "unit": "%"}
    ]},
    {"compound": "O=C(N[C@@H](C1CC1)C(F)(F)F)c1cc(-c2cnn3cc(-c4ccc(F)cc4)cnc23)cs1", "values": [
      {"measurement": "inhibition", "setting": "[10]", "result": 3, "unit": "%"},
      {"measurement": "inhibition", "setting": "[11]", "result": 7, "unit": "%"},
      {"measurement": "inhibition", "setting": "[12]", "result": 8, "unit": "%"},
      {"measurement": "inhibition", "setting": "[13]", "result": 0, "unit": "%"}
    ]}
  ]
}
